Holding throughout (set-up): dose 5 mg/kg, dosed compound name [14C]-apixaban, route oral
Holding throughout (conditions): in vivo

For series [1], the system named is Rattus norvegicus. Kind of series: Biodistribution in female Sprague-Dawley rat brown fat at 5 mg/kg, po administered as single dose measured after 72 hrs. Format: ADME, organism-based, Brown adipose tissue. The essentials: (§1)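 Quantitative whole-body autoradiography was run after a single 5 mg/kg (100 μCi/kg) oral gavage to fasted female or pregnant SD rats, one rat per time point. Carcasses were frozen in hexane/dry ice, and 40 µm sagittal sections were dried at −20°C for at least 48 h. Sections were exposed to a phosphor plate alongside [14C]glucose standards (0.001–6.5 µCi/g). Results are µg eq/g, with LLOQ 0.037 µg eq/g.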

In series [2] the test system is Rattus norvegicus. Kind of series: Biodistribution in male Sprague-Dawley rat brown fat at 5 mg/kg, po administered as single dose measured after 8 hrs. Format: ADME, organism-based, Brown adipose tissue. The essentials:
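Fasted male rats, 225-252 g, received [14C]apixaban by single oral gavage at 100 μCi/kg in 0.5% Tween 80/Labrafil. One rat was killed per time point and the carcass frozen. Tissue radioactivity was quantified by QWBA (40 µm sagittal sections, phosphor plate, [14C]glucose calibration) as µg eq apixaban/g, with LLOQ 0.037 μg eq/g.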

For series [3], the system named is Rattus norvegicus. Kind of series: Biodistribution in female Sprague-Dawley rat kidney cortex at 5 mg/kg, po administered as single dose measured after 24 hrs. Format: ADME, organism-based. The essentials:
as §1

Series [4] concerns Lung. As to the kind of experiment: Biodistribution in female Sprague-Dawley rat lung at 5 mg/kg, po administered as single dose measured after 8 hrs. The class given is ADME, organism-based. Put shortly: (§2)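 [¹⁴C]Apixaban given by oral gavage at 5 mg/kg (100 μCi/kg) in 0.5% Tween 80 in Labrafil (1.0 mg/mL dosing solution) to rats fasted overnight through 4 h post-dose. One rat per time point; carcass frozen in hexane/dry ice. Quantitative whole-body autoradiography used 40 µm sagittal sections and a phosphor imaging plate calibrated with [¹⁴C]glucose standards (0.001–6.5 μCi/g). Read-out in µg eq apixaban/g; LLOQ 0.037 μg eq/g.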

For series [5], the system named is Rattus norvegicus. As to the kind of experiment: Biodistribution in female Sprague-Dawley rat kidney cortex at 5 mg/kg, po administered as single dose measured after 8 hrs. The class given is ADME, organism-based. Put shortly: (§3)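 [14C]apixaban (20 μCi/mL in dosing solution) in 0.5% Tween 80 in Labrafil given by oral gavage to fasted female rats, 206-213 g, at 100 μCi/kg. One rat per time point was euthanized and snap-frozen. Sagittal 40 µm whole-body sections were read by QWBA phosphor imaging against [14C]glucose standards. Results are in µg eq apixaban/g, with LLOQ 0.037 μg eq/g.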

Series [6] has as its system Rattus norvegicus. Kind of series: Biodistribution in female Sprague-Dawley rat brown fat at 5 mg/kg, po administered as single dose measured after 8 hrs. The class given is ADME, organism-based, Brown adipose tissue. Put shortly: as §3
Series [7] has as its system Spleen. Kind of series: Biodistribution in male Sprague-Dawley rat spleen at 5 mg/kg, po administered as single dose measured after 24 hrs. Format: ADME, organism-based. The essentials:
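Fasted male SD rats (225-252 g) each received one oral gavage dose of [14C]apixaban, 5 mg/kg (100 μCi/kg), in 0.5% Tween 80/Labrafil vehicle. One rat was killed per time point, from 0.5 to 168 h. Frozen carcasses were cut into 40 µm sagittal whole-body sections and read by QWBA phosphor imaging against [14C]glucose calibrants. Results are in µg apixaban eq/g; BLQ <0.037 µg eq/g.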

The test system of series [8] is Harderian gland. As to the kind of experiment: Biodistribution in male Sprague-Dawley rat harderian gland at 5 mg/kg, po administered as single dose measured after 1 hr. Format: ADME, organism-based. Put shortly:
as §2

In the next series the test system is Muscle tissue. As to the kind of experiment: Biodistribution in male Sprague-Dawley rat muscle at 5 mg/kg, po administered as single dose measured after 1 hr. Format: ADME, organism-based. Put shortly: (§4)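 [14C]apixaban (1.0 mg/mL, 20 μCi/mL) in 0.5% Tween 80 in Labrafil, given by oral gavage at 100 μCi/kg to male rats (225-252 g) fasted overnight through 4 h post-dose. One rat per time point. Carcasses frozen in hexane/dry ice and cut into 40 µm sagittal sections. QWBA read on phosphor plates against [14C]glucose standards, reported as µg eq/g. LLOQ 0.037 µg eq/g.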

The next series has as its system Heart. Kind of series: Biodistribution in male Sprague-Dawley rat heart at 5 mg/kg, po administered as single dose measured after 4 hrs. Format: ADME, organism-based. The essentials: as §4
For series [9], the system named is Lung. Kind of series: Biodistribution in pregnant Sprague-Dawley rat lung at 5 mg/kg, po administered as single dose measured after 8 hrs. Format: ADME, organism-based.
The test system of series [10] is Rattus norvegicus. Kind of series: Biodistribution in fetal kidney of pregnant Sprague-Dawley rat at 5 mg/kg, po administered as single dose measured after 8 hrs. Format: ADME, organism-based. Put shortly: (§5)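 Fasted pregnant SD rats (n=6, 270-319 g) each received one oral gavage dose of [14C]apixaban, 5 mg/kg (100 μCi/kg), in 0.5% Tween 80/Labrafil. One rat was killed at each of 0.5, 1, 4, 8, 24 and 48 h. Carcasses were frozen in hexane/dry ice, cut into 40 µm sagittal sections, exposed to phosphor plates and quantified against [14C]glucose standards as µg eq/g. LLOQ was 0.037 µg eq/g.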

The next series relates to Adrenal gland. As to the kind of experiment: Biodistribution in pregnant Sprague-Dawley rat adrenal gland at 5 mg/kg, po administered as single dose measured after 24 hrs. Format: ADME, organism-based. Put shortly: as §5
The test system of series [11] is Brain. Kind of series: Biodistribution in female Sprague-Dawley rat brain at 5 mg/kg, po administered as single dose measured after 0.5 hrs. The class given is ADME, organism-based. The essentials: (§6)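 [14C]Apixaban (1.0 mg/mL, 20 μCi/mL in 0.5% Tween 80 in Labrafil) given as a single oral gavage of 5 mg/kg (100 μCi/kg) to fasted female SD rats, one rat per time point. Carcasses were frozen in hexane/dry ice and cut into 40 µm sagittal sections for QWBA against [14C]glucose standards. Brain radioactivity is reported as µg eq/g, with LLOQ 0.037 µg eq/g.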

In series [12] the test system is Rattus norvegicus. Kind of series: Biodistribution in female Sprague-Dawley rat bone marrow at 5 mg/kg, po administered as single dose measured after 0.5 hrs. The class given is ADME, organism-based. The essentials:
as §3

Series [13] in a line: Drug level in lactating Sprague-Dawley rat milk at 5 mg/kg, po administered as single dose after 0 to 24 hrs. The class given is ADME, organism-based.
Series [14] relates to Rattus norvegicus. Kind of series: Biodistribution in pregnant Sprague-Dawley rat placenta at 5 mg/kg, po administered as single dose measured after 48 hrs. Format: ADME, organism-based. Put shortly:
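Pregnant SD rats (270-319 g) were fasted overnight and given one oral gavage of 5 mg/kg (100 μCi/kg) in 0.5% Tween 80 in Labrafil. One rat was euthanized per time point (0.5, 1, 4, 8, 24, 48 h) and the carcass frozen. 40 µm sagittal sections were phosphor-imaged against [14C]glucose standards and results reported as µg eq/g; LLOQ 0.037 µg eq/g.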

For series [15], the system named is Harderian gland. As to the kind of experiment: Biodistribution in female Sprague-Dawley rat harderian gland at 5 mg/kg, po administered as single dose measured after 4 hrs. Format: ADME, organism-based. Put shortly: as §2
In series [16] the test system is Rattus norvegicus. Kind of series: Biodistribution in pregnant Sprague-Dawley rat kidney cortex at 5 mg/kg, po administered as single dose measured after 4 hrs. Format: ADME, organism-based.
The subject of series [17] is Spleen. Kind of series: Biodistribution in pregnant Sprague-Dawley rat spleen at 5 mg/kg, po administered as single dose measured after 4 hrs. Format: ADME, organism-based.
In a further series the test system is Liver. Kind of series: Biodistribution in female Sprague-Dawley rat liver at 5 mg/kg, po administered as single dose measured after 1 hr. Format: ADME, organism-based. The essentials:
as §1

For series [18], the system named is Brain. As to the kind of experiment: Biodistribution in female Sprague-Dawley rat brain at 5 mg/kg, po administered as single dose measured after 1 hr. The class given is ADME, organism-based. The essentials:
as §6

The test system of series [19] is Rattus norvegicus. Kind of series: Biodistribution in pregnant Sprague-Dawley rat placenta at 5 mg/kg, po administered as single dose measured after 0.5 hrs. Format: ADME, organism-based.

Regarding `COc1ccc(-n2nc(C(N)=O)c3c2C(=O)N(c2ccc(N4CCCC[14C]4=O)cc2)CC3)cc1`, the Radiolabel recovery result in the series with Rattus norvegicus [1] is “Not detected assumed BLQ”; in the series with Rattus norvegicus [2], 0.07 ugequiv/g; in the series with Rattus norvegicus [3] it was “Not detected assumed BLQ”; in the series with Lung [4], 0.2 ugequiv/g; with Rattus norvegicus [5], 0.42 ugequiv/g; with Rattus norvegicus [6] it was 0.17 ugequiv/g. Also, the Radiolabel recovery result in the series on Spleen [7] is recorded as “Not detected assumed BLQ”; in the series on Harderian gland [8], 0.69 ugequiv/g; with Muscle tissue, 0.43 ugequiv/g; in the series on Heart, 0.45 ugequiv/g; in the series with Lung [9], 0.15 ugequiv/g; with Rattus norvegicus [10] it was “Not sampled as not visualised in autoradiograph”. Also, the Radiolabel recovery entry in the series on Adrenal gland is “Not sampled as not visualised in autoradiograph”; with Brain [11], under 0.037 ugequiv/g; with Rattus norvegicus [12], 0.29 ugequiv/g; in series [13], 4.6 µg/mL; in the series on Rattus norvegicus [14], “Not detected assumed BLQ”; with Harderian gland [15], 1.12 ugequiv/g. The Radiolabel recovery with Rattus norvegicus [16] is reported as 1.93 ugequiv/g; with Spleen [17], 0.47 ugequiv/g; in the series with Liver it was 4.31 ugequiv/g; with Brain [18] it was under 0.037 ugequiv/g; in the series on Rattus norvegicus [19] it was 1.02 ugequiv/g.

For the origin of these results see ChEMBL document CHEMBL3525963, “Tissue distribution and elimination of [14C]apixaban in rats” (Drug Metab Dispos, 2011).
